Each structure is given as a SMILES string.

The text below walks through data of ChEMBL document CHEMBL1139240, “Synthesis, cytotoxic activity, DNA topoisomerase-II inhibition, molecular modeling and structure-activity relationship of 9-anilinothiazolo[5,4-b]quinoline derivatives” (Bioorg Med Chem, 2009).

The subject of assay [1] is HeLa. Nature of the assay: Cytotoxicity against human HeLa cells after 72 hrs by MTT assay. Type of assay: functional, cell-based. In short, it runs like this: (§1)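 Cells seeded at 4.5 to 5.0 × 10^4 cells/mL/well in 24-well plates, exposed to compounds in DMSO for 72 h. MTT in PBS pH 7.2 added, formazan dissolved in DMSO, absorbance read at 540 nm. % growth inhibition = (1 − treated/untreated absorbance) × 100. Three independent experiments in quadruplicate.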
(Tetrazolium assays rely on reduction of a dye to a coloured formazan, in cell work by metabolically active cells.)

Assay [2] relates to SW480. Nature of the assay: Cytotoxicity against human SW480 cells after 72 hrs by MTT assay. Conditions: SW480, 72 h. Type of assay: functional, cell-based. In short, it runs like this:
as §1

The subject of assay [3] is SW-620. Nature of the assay: Cytotoxicity against human SW620 cells after 72 hrs by MTT assay. Type of assay: functional, cell-based. The note with it: SW-620, 72 h. The method, boiled down: as §1
In assay [4] the test system is K562. Nature of the assay: Cytotoxicity against human K562 cells after 72 hrs by MTT assay. The note with it: K562, 72 h. It counts as functional, cell-based. The method, boiled down:
as §1

Assay [5] has as its target DNA topoisomerase 2-alpha (Homo sapiens, UniProt P11388). In words: Inhibition of human DNA topoisomerase 2-mediated Crithidia fasciculata kDNA decatenation using ethidium bromide staining by agarose gel electrophoresis. In short, it runs like this: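 Crithidia fasciculata kDNA (5 µg/mL) with 4 units human Topo II in 30 mM Tris–HCl pH 7.6, 60 mM NaCl, 8 mM MgCl2, 15 mM 2-mercaptoethanol, 3 mM ATP, 8% DMSO, 30 min at 37 °C. Proteinase K follows, then chloroform/isoamyl extraction and agarose gel with ethidium bromide. Decatenated plus linear DNA quantified densitometrically as % of total. Screened at 160 µM, IC50 from 1–160 µM curves.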

Chain of DNA topoisomerase 2-alpha (P11388 whole entry): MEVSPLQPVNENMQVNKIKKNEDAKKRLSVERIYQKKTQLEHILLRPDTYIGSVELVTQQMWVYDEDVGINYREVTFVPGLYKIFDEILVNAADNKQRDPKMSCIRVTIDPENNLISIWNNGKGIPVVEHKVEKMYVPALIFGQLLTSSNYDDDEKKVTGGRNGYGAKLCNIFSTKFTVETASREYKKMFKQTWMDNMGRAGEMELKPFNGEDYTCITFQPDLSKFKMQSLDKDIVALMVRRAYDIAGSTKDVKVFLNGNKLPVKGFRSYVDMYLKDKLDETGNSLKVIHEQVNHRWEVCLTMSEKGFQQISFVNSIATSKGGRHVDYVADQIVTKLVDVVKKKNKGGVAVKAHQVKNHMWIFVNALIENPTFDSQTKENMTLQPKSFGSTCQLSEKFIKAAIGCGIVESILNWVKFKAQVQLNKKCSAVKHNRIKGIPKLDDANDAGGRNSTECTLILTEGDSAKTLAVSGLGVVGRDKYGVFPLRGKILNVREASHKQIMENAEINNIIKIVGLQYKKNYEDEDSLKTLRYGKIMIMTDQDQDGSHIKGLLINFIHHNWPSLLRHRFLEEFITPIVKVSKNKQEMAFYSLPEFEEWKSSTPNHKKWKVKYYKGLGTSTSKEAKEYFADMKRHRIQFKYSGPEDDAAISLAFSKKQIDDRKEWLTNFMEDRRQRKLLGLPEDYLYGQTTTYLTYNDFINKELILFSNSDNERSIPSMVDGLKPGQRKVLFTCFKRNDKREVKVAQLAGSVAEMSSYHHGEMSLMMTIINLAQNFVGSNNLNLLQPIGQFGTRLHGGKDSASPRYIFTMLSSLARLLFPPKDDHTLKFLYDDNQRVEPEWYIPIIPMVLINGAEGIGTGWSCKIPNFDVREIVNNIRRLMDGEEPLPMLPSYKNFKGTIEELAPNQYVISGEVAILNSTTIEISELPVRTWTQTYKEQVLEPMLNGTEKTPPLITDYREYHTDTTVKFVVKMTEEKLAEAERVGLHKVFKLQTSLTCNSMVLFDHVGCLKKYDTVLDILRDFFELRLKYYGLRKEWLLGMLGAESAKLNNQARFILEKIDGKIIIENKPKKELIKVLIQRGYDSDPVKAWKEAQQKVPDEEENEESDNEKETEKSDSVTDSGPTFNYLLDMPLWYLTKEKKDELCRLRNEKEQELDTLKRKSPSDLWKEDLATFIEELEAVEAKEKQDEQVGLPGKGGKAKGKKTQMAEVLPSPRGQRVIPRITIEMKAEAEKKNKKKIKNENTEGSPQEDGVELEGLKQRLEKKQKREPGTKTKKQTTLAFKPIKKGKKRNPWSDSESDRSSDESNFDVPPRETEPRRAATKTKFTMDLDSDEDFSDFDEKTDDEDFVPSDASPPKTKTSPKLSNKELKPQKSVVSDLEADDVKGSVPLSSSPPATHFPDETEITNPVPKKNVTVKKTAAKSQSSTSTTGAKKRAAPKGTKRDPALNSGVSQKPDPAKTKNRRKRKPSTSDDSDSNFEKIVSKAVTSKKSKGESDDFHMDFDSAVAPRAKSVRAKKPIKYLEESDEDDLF

For the compound `CSc1nc2c(Nc3cccc(C(C)=O)c3)c3ccccc3nc2s1`, the IC50 in assay [1], in assay [2], in assay [3] and in assay [4] was above 80 µM throughout.

For the compound `CCN(CC)CCNc1nc2c(Nc3ccc(OC)cc3)c3ccccc3nc2s1`, the IC50 in assay [1] was 13.6 µM; in assay [2] it was 12 µM; in assay [3], 16.4 µM; in assay [4] it was 10.9 µM.

For the compound `CNc1cccc(Nc2c3ccccc3nc3sc(SC)nc23)c1`, the half-maximal inhibitory concentration (IC50) in assay [1] is 46.2 µM; in assay [2], above 80 µM; in assay [3], above 80 µM; in assay [4], 46.9 µM; in assay [5] it was 12.3 µM.

In the case of `CCN(CC)CCCNc1nc2c(Nc3ccc(C#N)cc3)c3ccccc3nc2s1`, the IC50 in assay [1] amounted to 24.2 µM; in assay [2], 22.7 µM; in assay [3] it was 29.2 µM; in assay [4], 12.9 µM.

In the case of `c1ccc(Nc2c3ccccc3nc3sc(N4CCOCC4)nc23)cc1`, the concentration for half-maximal inhibition (IC50) in assay [1], in assay [2], in assay [3] and in assay [4] was above 80 µM in each case.

For `CSc1nc2c(Nc3ccc(Cl)cc3)c3ccccc3nc2s1`, the concentration for half-maximal inhibition (IC50) in assay [1] is above 80 µM; in assay [2], above 80 µM; in assay [3], above 80 µM; in assay [4], 79.5 µM; in assay [5], 20.5 µM.

With `CCN(CC)CCNc1nc2c(Nc3cccc(Cl)c3)c3ccccc3nc2s1`, the IC50 is 9.12 µM in assay [1], 14.3 µM in assay [2], 17.8 µM in assay [3] and 12.2 µM in assay [4].

On to `CCN(CC)CCNc1nc2c(Nc3ccc(Cl)cc3)c3ccccc3nc2s1`, for which the IC50 came to 10.2 µM in assay [1], 12.6 µM in assay [2], 12.2 µM in assay [3] and 7.26 µM in assay [4].

For `CSc1nc2c(Nc3cccc(C#N)c3)c3cc(F)ccc3nc2s1`, the IC50 is above 80 µM in assay [1], above 80 µM in assay [2], above 80 µM in assay [3] and 55.4 µM in assay [4].

`CCN(CC)CCNc1nc2c(Nc3cccc(C#N)c3)c3ccccc3nc2s1`: the half-inhibitory concentration (IC50) in assay [1] was found to be 13.3 µM; in assay [2] it was 13.1 µM; in assay [3], 14.6 µM; in assay [4], 12.5 µM.

As for `CSc1nc2c(Nc3ccccc3)c3cc(F)ccc3nc2s1`, the IC50 in assay [1], in assay [2], in assay [3] and in assay [4] was above 80 µM each time.

Consider `CCN(CC)CCCNc1nc2c(Nc3cccc(C#N)c3)c3ccccc3nc2s1`, for which the IC50 in assay [1] came to 19.2 µM; in assay [2], 11.5 µM; in assay [3], 19.7 µM; in assay [4], 12.9 µM.

`CSc1nc2c(Nc3ccc(C#N)cc3)c3cc(F)ccc3nc2s1`: the IC50 in assay [1], in assay [2] and in assay [3] was above 80 µM throughout.

Turning to `Clc1c2ccccc2nc2sc(N3CCCCC3)nc12`, the IC50 in assay [1], in assay [2], in assay [3] and in assay [4] was above 80 µM throughout.

Consider `CSc1nc2c(Nc3cccc(NC(C)=O)c3)c3ccccc3nc2s1`, for which the concentration for half-maximal inhibition (IC50) in assay [1] is above 80 µM; in assay [2], above 80 µM; in assay [3] it was above 80 µM; in assay [4], above 80 µM; in assay [5] it was 29.6 µM.

Take `Clc1c2ccccc2nc2sc(N3CCOCC3)nc12`: the 50% inhibitory concentration (IC50) in assay [1], in assay [2], in assay [3] and in assay [4] was above 80 µM each time.

Regarding `COc1ccc(Nc2c3cc(F)ccc3nc3sc(SC)nc23)cc1`, the IC50 in assay [1] was above 80 µM; in assay [2] it was above 80 µM; in assay [3], above 80 µM; in assay [4], 54.9 µM.

For the compound `CCN(CC)CCNc1nc2c(Nc3cccc(OC)c3)c3ccccc3nc2s1`, the 50% inhibitory concentration (IC50) in assay [1] turned out to be 19.2 µM; in assay [2], 11.5 µM; in assay [3], 20 µM; in assay [4] it was 23.5 µM.

`CCN(CC)CCNc1nc2c(Nc3ccccc3)c3ccccc3nc2s1`: the half-inhibitory concentration (IC50) was determined as 16 µM in assay [1]; 37.7 µM in assay [2]; 21.6 µM in assay [3]; 16.8 µM in assay [4]; 169 µM in assay [5].

Turning to `CN1CCN(c2nc3c(Cl)c4ccccc4nc3s2)CC1`, the IC50 in assay [1], in assay [2], in assay [3] and in assay [4] was above 80 µM each time.

As for `CSc1nc2c(Nc3cccc(/C(C)=N\O)c3)c3ccccc3nc2s1`, the IC50 in assay [1] was determined as 34.2 µM; in assay [2], 37.3 µM; in assay [3], 39.4 µM; in assay [4] it was 32.8 µM.

Regarding `CSc1nc2c(Nc3cccc(C(F)(F)F)c3)c3ccccc3nc2s1`, the IC50 in assay [1] is 43.3 µM; in assay [2] it was 65.1 µM; in assay [3], 62.3 µM; in assay [4] it was 67.1 µM; in assay [5], 15.4 µM.

For `CCN(CC)CCCNc1nc2c(Nc3cccc(Cl)c3)c3ccccc3nc2s1`, the IC50 in assay [1] is 7.46 µM; in assay [2], 7.91 µM; in assay [3], 10.2 µM; in assay [4], 9.84 µM; in assay [5] it was 40.9 µM.

For the compound `CN1CCN(c2nc3c(Nc4ccccc4)c4ccccc4nc3s2)CC1`, the IC50 in assay [1] is 60.7 µM; in assay [2] it was 41.8 µM; in assay [3], above 80 µM; in assay [4], 73 µM.

In the case of `COc1cc(NS(C)(=O)=O)ccc1Nc1c2ccccc2nc2ccccc12` [AMSACRINE], the IC50 amounted to 9.5 µM in assay [1]; 27.7 µM in assay [2]; 16.7 µM in assay [3]; 19.9 µM in assay [4]; 9.94 µM in assay [5].

In the case of `CCN(CC)CCCNc1nc2c(Nc3ccc(Cl)cc3)c3ccccc3nc2s1`, the 50% inhibitory concentration (IC50) amounted to 8.82 µM in assay [1], 4.92 µM in assay [2], 7.48 µM in assay [3] and 3.36 µM in assay [4].

As to `CSc1nc2c(Nc3cccc(Cl)c3)c3ccccc3nc2s1`, the IC50 was 69.4 µM in assay [1]; above 80 µM in assay [2]; above 80 µM in assay [3]; 80.3 µM in assay [4]; 21.2 µM in assay [5].

`CSc1nc2c(Nc3cccc(O)c3)c3ccccc3nc2s1`: the 50% inhibitory concentration (IC50) in assay [1] was above 80 µM; in assay [2], above 80 µM; in assay [3] it was above 80 µM; in assay [4] it was above 80 µM; in assay [5], 64.3 µM.

Regarding `CSc1nc2c(Nc3cccc(N)c3)c3ccccc3nc2s1`, the half-inhibitory concentration (IC50) in assay [1] was above 80 µM; in assay [2] it was above 80 µM; in assay [3], above 80 µM; in assay [4], above 80 µM; in assay [5], 16.7 µM.

For the compound `COc1cccc(Nc2c3cc(F)ccc3nc3sc(SC)nc23)c1`, the 50% inhibitory concentration (IC50) is 15.8 µM in assay [1], 13.7 µM in assay [2] and 12.2 µM in assay [3].

On to `c1ccc(Nc2c3ccccc3nc3sc(N4CCCCC4)nc23)cc1`, for which the IC50 in assay [1], in assay [2], in assay [3] and in assay [4] was above 80 µM in each case.

For the compound `CCN(CC)CCNc1nc2c(Nc3ccc(C#N)cc3)c3ccccc3nc2s1`, the half-inhibitory concentration (IC50) in assay [1] is 15.2 µM; in assay [2], 14.2 µM; in assay [3], 16.5 µM; in assay [4], 8.36 µM.

For the compound `CCN(CC)CCCNc1nc2c(Nc3ccccc3)c3ccccc3nc2s1`, the half-maximal inhibitory concentration (IC50) in assay [1] was 6.27 µM; in assay [2], 6.9 µM; in assay [3], 16.6 µM; in assay [4] it was 7.52 µM.

As to `CCOC(=O)c1cccc(Nc2c3ccccc3nc3sc(SC)nc23)c1`, the half-maximal inhibitory concentration (IC50) in assay [1], in assay [2], in assay [3] and in assay [4] was above 80 µM throughout.

On to `CSc1nc2c(Nc3ccccc3)c3ccccc3nc2s1`, for which the IC50 in assay [1], in assay [2], in assay [3] and in assay [4] was above 80 µM in each case.

Consider `CSc1nc2c(Nc3cc(N)cc(CO)c3)c3ccccc3nc2s1`, for which the IC50 was above 80 µM in assay [1]; above 80 µM in assay [2]; above 80 µM in assay [3]; above 80 µM in assay [4]; 18 µM in assay [5].

A word on the IC50: it is the concentration that inhibits the measured activity by half.
